Experiments:
[1] = target: Muscarinic acetylcholine receptor; experiment: In vitro displacement of [3H]oxotremorine-M from muscarinic acetylcholine receptor in rat brain cortex; type: tissue-based
[2] = target: Neuronal acetylcholine receptor; experiment: In vitro displacement of [3H]methylcarbamylcholine from nicotinic acetylcholine receptor in rat brain cortex; type: tissue-based
Summary of the method: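 Male Mol:WIST rat cerebral cortex (fresh or frozen), homogenised in 50 mM Tris-HCl pH 7.4 with 120 mM NaCl, 5 mM KCl, 2 mM CaCl2, 1 mM MgCl2, spun 40000g 10 min; pellet resuspended. Incubated with [3H]MCC (2 nM final) and test salt, 60 min at 0 °C; GF/B filtration (0.5% PEI), scintillation counting. IC50 by nonlinear regression.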

SMILES | IC50 [1] [nM] | IC50 [2] [nM]
Cc1cc(/C=C2/CN3CCC2C3)on1 (configuration not stated) | 1020 | 23
Cc1cc(/C=C2\CCCN(C)C2)on1 | 9540 | > 1000
COCc1cc(/C=C2\CN3CCC2CC3)on1 | 1470 | 218
C/C(=C1/CN2CCC1CC2)c1cc(C)no1 | 2263 | 715
Cc1cc(/C=C2\CN3CCC2C3)on1 (configuration not stated) | 276 | 29
Cc1cc(/C=C2/CCCNC2)on1 | 7220 | 87
Cc1cnoc1/C=C1\CN2CCC1CC2 | 418 | 3.2
Cc1cc(/C=C2\CCCNC2)on1 | 6950 | > 1000
CCCc1cc(/C=C2\CN3CCC2CC3)on1 | 852 | 167
CCc1cc(/C=C2\CN3CCC2CC3)on1 | 566 | 100
COCc1cc(/C=C2/CN3CCC2CC3)on1 | 4000 | > 1000
Cc1cc(/C=C2/CCCN(C)C2)on1 | 5760 | > 1000
CC(C)c1cc(/C=C2\CN3CCC2CC3)on1 | 911 | 107
Cc1cc(/C=C2/CN3CCCC2C3)on1 (configuration not stated) | 1570 | 53
C(=C1/CN2CCC1CC2)/c1ccno1 | 312 | 1.65
Cc1noc(/C=C2/CN3CCC2CC3)c1C | 373 | > 1000
Cc1cc(/C=C2/CCN(C)C2)on1 | 4420 | 783
Cc1cc(/C=C2/CCNC2)on1 | 3290 | > 1000
Cc1cc(/C=C2\CN3CCCC2C3)on1 (configuration not stated) | 898 | 130
Clc1ccc(C2CC3CCC2N3)cn1 (racemic) [EPIBATIDINE] | > 1 | –
Cc1cc(C=C2CNC2)on1 | 19300 | > 1000
Cc1cc(/C=C2/CN3CCC2CC3)on1 | 1810 | 504
CC(C)c1cc(/C=C2/CN3CCC2CC3)on1 | 2280 | > 1000
CCc1cc(/C=C2/CN3CCC2CC3)on1 | 867 | > 1000
Cc1cc(/C=C2\CCN(C)C2)on1 | 15700 | > 1000
Cc1cc(/C(F)=C2\CN3CCC2CC3)on1 | 1450 | 255
Cc1cnoc1/C=C1\CN2CCC1C2 (configuration not stated) | 19 | 0.32
CCCc1cc(/C=C2/CN3CCC2CC3)on1 | 1930 | > 1000
Cc1cc(/C=C2\CN3CCC2CC3)on1 | 658 | 3.9

Reference: ChEMBL document CHEMBL1132490, “Improving the nicotinic pharmacophore with a series of (Isoxazole)methylene-1-azacyclic compounds: synthesis, structure-activity relationship, and molecular modeling” (J Med Chem, 1999)
